Test results reported in ChEMBL document CHEMBL1136985, “New pyridinone derivatives as potent HIV-1 nonnucleoside reverse transcriptase inhibitors” (J Med Chem, 2009).

Legend:
[1] = Selectivity index, ratio of CC50 for human HeLaP4 cells to EC50 for HIV1 NL4-3; assay type: toxicity, cell-based; details: read-out: Ratio CC50/EC50
Procedure, shortened: (§1)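 Viability by WST-1 absorbance at 570 nm relative to drug-free control. Divided by EC50 from the 48 h β-galactosidase infection assay with NL4-3 in the same cell type.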

[2] = tested on: Human immunodeficiency virus 1; assay: Antiviral activity against wild type HIV1 NL4-3 in human HeLaP4 cells assessed as beta-galactosidase activity after 48 hrs; assay type: functional, organism-based
Procedure, shortened: (§2)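 Cells plated at 5000/well, incubated 48 h, then medium replaced with compound (0.00128 to 4 µM). Infection 4 h later with cell-free NL4-3 virus equivalent to 100 ng p24. At 48 h postinfection cells lysed in PBS with 0.1% NP-40 and 5 mM MgCl2. β-Galactosidase read with chlorophenol red β-D-galactopyranoside. EC50 taken from dose-response curves.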

[3] = tested on: Human immunodeficiency virus 1; assay: Antiviral activity against HIV1 NL4-3 with V108I mutant in human TZM-b1 cells assessed as beta-galactosidase activity after 48 hrs by single round replication assay; assay type: functional, organism-based; details: Human immunodeficiency virus 1, NL4-3, TZM-b1, 48 h
Procedure, shortened: (§3)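 TZM-bl cells (DMEM, 5% heat-inactivated FBS) plated at 5000 cells/well and grown 48 h. Medium replaced with compound at 0.00128–4 µM. After 4 h, cells infected with NL4-3-derived RT-mutant virus equal to 100 ng p24. Virus stocks came from HEK293 cells transfected with sequence-verified mutant clones. At 48 h, cells lysed in PBS/0.1% NP-40/5 mM MgCl2 and β-galactosidase read with CPRG. EC50 taken from dose-response curves.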

[4] = tested on: Human immunodeficiency virus 1; assay: Antiviral activity against HIV1 NL4-3 in human TZM-b1 cells assessed as beta-galactosidase activity after 48 hrs by single round replication assay; details: Human immunodeficiency virus 1, NL4-3, TZM-b1, 48 h
[5] = tested on: Human immunodeficiency virus 1; assay: Antiviral activity against HIV1 NL4-3 with L100I mutant in human TZM-b1 cells assessed as beta-galactosidase activity after 48 hrs by single round replication assay; assay type: functional, organism-based; details: Human immunodeficiency virus 1, NL4-3, TZM-b1, 48 h; procedure, shortened: as §3
[6] = tested on: Human immunodeficiency virus 1; assay: Antiviral activity against HIV1 NL4-3 with L100I/V108I double mutant in human TZM-b1 cells assessed as beta-galactosidase activity after 48 hrs by single round replication assay; assay type: functional, organism-based; details: Human immunodeficiency virus 1, NL4-3, TZM-b1, 48 h; procedure, shortened: as §3
[7] = tested on: Human immunodeficiency virus 1; assay: Antiviral activity against HIV1 NL4-3 with K103N/L100I double mutant in human TZM-b1 cells assessed as beta-galactosidase activity after 48 hrs by single round replication assay; assay type: functional, organism-based; details: Human immunodeficiency virus 1, NL4-3, TZM-b1, 48 h; procedure, shortened: as §3
[8] = tested on: Human immunodeficiency virus 1; assay: Antiviral activity against HIV1 NL4-3 with K103N/Y181C double mutant in human TZM-b1 cells assessed as beta-galactosidase activity after 48 hrs by single round replication assay; details: Human immunodeficiency virus 1, NL4-3, TZM-b1, 48 h
[9] = tested on: Human immunodeficiency virus 1; assay: Antiviral activity against HIV1 NL4-3 with K103N/V108I double mutant in human TZM-b1 cells assessed as beta-galactosidase activity after 48 hrs by single round replication assay; details: Human immunodeficiency virus 1, NL4-3, TZM-b1, 48 h
[10] = tested on: Human immunodeficiency virus 1; assay: Antiviral activity against HIV1 NL4-3 with Y181C mutant in human TZM-b1 cells assessed as beta-galactosidase activity after 48 hrs by single round replication assay; assay type: functional, organism-based; details: Human immunodeficiency virus 1, NL4-3, TZM-b1, 48 h; procedure, shortened: as §3
[11] = Selectivity index, ratio of CC50 for human TZM-b1 cells to EC50 for HIV1 NL4-3; assay type: toxicity, cell-based; details: read-out: Ratio CC50/EC50; procedure, shortened: as §1
[12] = tested on: Human immunodeficiency virus 1; assay: Antiviral activity against HIV1 NL4-3 with K103N mutant in human TZM-b1 cells assessed as beta-galactosidase activity after 48 hrs by single round replication assay; assay type: functional, organism-based; details: Human immunodeficiency virus 1, NL4-3, TZM-b1, 48 h; procedure, shortened: as §3
[13] = tested on: Human immunodeficiency virus 1; assay: Antiviral activity against wild type HIV1 NL4-3 in human TZM-b1 cells assessed as beta-galactosidase activity after 48 hrs; assay type: functional, organism-based; details: Human immunodeficiency virus 1, NL4-3, TZM-b1, 48 h; procedure, shortened: as §2
[14] = molecular target: Human immunodeficiency virus type 1 reverse transcriptase (Human immunodeficiency virus 1) (UniProt Q72547); assay: Inhibition of recombinant HIV1 reverse transcriptase assessed as residual activity at 10 uM by […] incorporation assay relative to control
Procedure, shortened: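 Recombinant HIV-1 RT, compound at 10 µM final (from DMSO). Incubated 10 min at 37 °C, then collected on DEAE filters and washed. Counted by phosphorimager; activity expressed relative to uninhibited RT.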

[15] = tested on: Human immunodeficiency virus 1; assay: Antiviral activity against HIV1 NL4-3 with L100I mutant in human MT4 cells assessed as inhibition of virus-induced cytopathicity after 5 days by multiple round replication assay; assay type: functional, organism-based; details: Human immunodeficiency virus 1, NL4-3, MT4, 120 h
Procedure, shortened: (§4)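 MT-4 human T-cells, cultured in RPMI 1640 with 10% heat-inactivated FBS at 37 °C, 5% CO2, infected with HIV-1 NL4-3-derived mutant strains, then exposed to a range of compound concentrations. After 5 days, viability of infected and mock-infected cells read by WST-1 tetrazolium cleavage.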

[16] = tested on: Human immunodeficiency virus 1; assay: Antiviral activity against wild type HIV1 NL4-3 in human MT4 cells assessed as inhibition of virus-induced cytopathicity after 5 days by multiple round replication assay; assay type: functional, organism-based; details: Human immunodeficiency virus 1, NL4-3, MT4, 120 h
Procedure, shortened: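 MT-4 T cells in RPMI 1640 with 10% FBS were infected with NL4-3 (wild type or RT mutants) and exposed to a range of compound concentrations. After 5 days, viability of infected and mock-infected cells was read by WST-1 cleavage, giving EC50 against viral cytopathicity and CC50 together.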

[17] = tested on: Human immunodeficiency virus 1; assay: Antiviral activity against HIV1 NL4-3 with K103N mutant in human MT4 cells assessed as inhibition of virus-induced cytopathicity after 5 days by multiple round replication assay; assay type: functional, organism-based; details: Human immunodeficiency virus 1, NL4-3, MT4, 120 h; procedure, shortened: as §4
[18] = tested on: Human immunodeficiency virus 1; assay: Antiviral activity against HIV1 NL4-3 with double K103N/L100I mutant in human MT4 cells assessed as inhibition of virus-induced cytopathicity after 5 days by multiple round replication assay; assay type: functional, organism-based; details: Human immunodeficiency virus 1, NL4-3, MT4, 120 h; procedure, shortened: as §4
[19] = tested on: Human immunodeficiency virus 1; assay: Antiviral activity against HIV1 NL4-3 with Y181C mutant in human MT4 cells assessed as inhibition of virus-induced cytopathicity after 5 days by multiple round replication assay; assay type: functional, organism-based; details: Human immunodeficiency virus 1, NL4-3, MT4, 120 h; procedure, shortened: as §4
[20] = tested on: Human immunodeficiency virus 1; assay: Antiviral activity against HIV1 NL4-3 with Y181C mutant in human HeLaP4 cells assessed as beta-galactosidase activity after 48 hrs by single round replication assay; assay type: functional, organism-based; details: Human immunodeficiency virus 1, NL4-3, HeLaP4, 48 h
[21] = Human immunodeficiency virus 1, NL4-3, HeLaP4, 48 h

EC50 [2, 21] [nM]	SMILES	EC50 [4] [nM]	EC50 [5] [nM]	EC50 [6] [nM]	EC50 [7] [nM]	EC50 [9] [nM]	selectivity ratio [11]	EC50 [12] [nM]	EC50 [13] [nM]	further results
1200	CCc1c(C)[nH]c(=O)c(N)c1O[C@@H]1C[C@H](C)C[C@H](C)C1									selectivity ratio [1]: 83
	CCc1c(C)[nH]c(=O)c(C)c1O[C@@H]1C[C@H](C)C[C@H](C)C1	> 10000	203	833	1400	5100	40000	142	2	EC50 [3]: 121 nM; EC50 [8]: 1200 nM; EC50 [10]: 893 nM
	CCc1c(C)[nH]c(=O)c(Br)c1O[C@@H]1C[C@H](C)C[C@H](C)C1	6300		38	68	780	> 28000	9	< 1	EC50 [3]: 1 nM; EC50 [8]: 523 nM; EC50 [10]: 138 nM
	CCOC(=O)c1c(OC2CCCCC2)c(CC)c(C)[nH]c1=O						> 435		230	Activity [14]: 44.7%
	CCc1c(C)[nH]c(=O)c(C(C)C)c1O[C@@H]1C[C@H](C)C[C@H](C)C1	1100	2	10	44	105	> 82000	2	< 1	EC50 [15]: 6 nM; EC50 [8]: 642 nM; EC50 [16]: 2 nM; EC50 [10]: 6 nM; EC50 [17]: 7 nM; EC50 [18]: 84 nM; EC50 [19]: 19 nM
	CCc1c(C)[nH]c(=O)c(N(C)C)c1O[C@@H]1C[C@H](C)C[C@H](C)C1	> 10000	28	1600	2900	> 10000	> 66000	14	< 1	EC50 [3]: 6 nM; EC50 [8]: 245 nM; EC50 [10]: 177 nM
258	CCOC(=O)c1c(OC2CC(C)(C)CC(C)(C)C2)c(CC)c(C)[nH]c1=O									selectivity ratio [1]: 112
	Cc1ccnc2c1NC(=O)c1cccnc1N2C1CC1 [NEVIRAPINE]	> 10000	252	> 10000	> 10000	> 10000		3300	39	EC50 [3]: 792 nM; EC50 [10]: > 10000 nM
	CCOC(=O)c1c(OC2CC(C)CC(C)C2)c(CC)c(C)[nH]c1=O (stereo in doubt; 10)									EC50 ([2]; helap4): 43 nM
> 10000	CCc1c(C)[nH]c(=O)c(C(=O)O)c1OC1CCCCC1									
13	CCOC(=O)c1c(OC2CCCC(C)C2C)c(CC)c(C)[nH]c1=O (centres undefined)									selectivity ratio [1]: 2620
> 3000	CCOC(=O)c1c(OC2CCCCC2Cl)c(CC)c(C)[nH]c1=O (centres undefined)									selectivity ratio [1]: < 33
	CCOC(=O)c1c(OC2CCCCCCC2)c(CC)c(C)[nH]c1=O						83		700	Activity [14]: 24%
	CCc1c(C)[nH]c(=O)c([N+](=O)[O-])c1O[C@@H]1C[C@H](C)C[C@H](C)C1	> 10000	9	8300	> 10000	> 10000	> 37000	177	< 1	EC50 [3]: 2 nM; EC50 [10]: 279 nM
	CCc1c(OC2CC(C)CC(C)C2)cc(=O)[nH]c1C (centres undefined)						200		275	
	CCOC(=O)c1c(OC2CCCCCC2)c(CC)c(C)[nH]c1=O						205		390	Activity [14]: 34.6%
	CCc1c(C)[nH]c(=O)c(C(C)(C)O)c1O[C@@H]1C[C@H](C)C[C@H](C)C1						> 100000		< 1	
520	CCOC(=O)c1c(OC2CCCC(C)C2)c(CC)c(C)[nH]c1=O (centres undefined)									selectivity ratio [1]: 192
85	CCOC(=O)c1c(OC2CC(C)CC(C)C2)c(CC)c(C)[nH]c1=O (stereo in doubt; 10B)									
	CCc1c(C)[nH]c(=O)c(CC)c1O[C@@H]1C[C@H](C)C[C@H](C)C1	5400	6	115	81	107	> 67000	5	< 1	EC50 [15]: 27 nM; EC50 [8]: 359 nM; EC50 [16]: 2 nM; EC50 [10]: 15 nM; EC50 [17]: 26 nM; EC50 [18]: 145 nM; EC50 [19]: 49 nM
955	CCOC(=O)c1c(OC2C(C)CCCC2C)c(CC)c(C)[nH]c1=O (centres undefined)									selectivity ratio [1]: 78
	CCc1c(C)[nH]c(=O)c(CO)c1O[C@@H]1C[C@H](C)C[C@H](C)C1						> 826		121	
	CCc1c(C)[nH]c(=O)c(CN=[N+]=[N-])c1O[C@@H]1C[C@H](C)C[C@H](C)C1	> 10000	34	107	828	4400	> 54000	74	< 1	EC50 [3]: 11 nM; EC50 [8]: 689 nM; EC50 [10]: 206 nM
	O=C1Nc2ccc(Cl)cc2[C@@](C#CC2CC2)(C(F)(F)F)O1 [EFAVIRENZ]	235	17	14	3700	34		31	< 1	EC50 [15]: 167 nM; EC50 [8]: 525 nM; EC50 [17]: 320 nM; EC50 [18]: > 10000 nM; EC50 [19]: 4 nM
> 4000	CCOC(=O)c1c(OC2CCC(CC)CC2)c(CC)c(C)[nH]c1=O (centres undefined)									selectivity ratio [1]: < 14
236	CCOC(=O)c1c(O[C@H]2C[C@H](C)C[C@H](C)C2)c(CC)c(C)[nH]c1=O									
	CCOC(=O)c1c(OC2CCCC2)c(CC)c(C)[nH]c1=O						> 135		740	Activity [14]: 58.6%
	CCOC(=O)c1c(S[C@@H]2C[C@H](C)C[C@H](C)C2)c(CC)c(C)[nH]c1=O						862		116	

SMILES	EC50 [2, 21] [nM]	EC50 [4] [nM]	EC50 [5] [nM]	EC50 [6] [nM]	EC50 [7] [nM]	EC50 [9] [nM]	selectivity ratio [11]	EC50 [12] [nM]	EC50 [13] [nM]	further results
CCOC(=O)c1c(O[C@@H]2C[C@H](C)C[C@H](C)C2)c(CC)c(C)[nH]c1=O	36	> 10000	2200					> 10000		EC50 [3]: 5900 nM; selectivity ratio [1]: 1780; EC50 [20]: 2000 nM
